The target in one data set is T1, Retinoid X receptor (Homo sapiens, UniProt P28702+P48443+P19793).
T1 sequence (P28702 whole entry): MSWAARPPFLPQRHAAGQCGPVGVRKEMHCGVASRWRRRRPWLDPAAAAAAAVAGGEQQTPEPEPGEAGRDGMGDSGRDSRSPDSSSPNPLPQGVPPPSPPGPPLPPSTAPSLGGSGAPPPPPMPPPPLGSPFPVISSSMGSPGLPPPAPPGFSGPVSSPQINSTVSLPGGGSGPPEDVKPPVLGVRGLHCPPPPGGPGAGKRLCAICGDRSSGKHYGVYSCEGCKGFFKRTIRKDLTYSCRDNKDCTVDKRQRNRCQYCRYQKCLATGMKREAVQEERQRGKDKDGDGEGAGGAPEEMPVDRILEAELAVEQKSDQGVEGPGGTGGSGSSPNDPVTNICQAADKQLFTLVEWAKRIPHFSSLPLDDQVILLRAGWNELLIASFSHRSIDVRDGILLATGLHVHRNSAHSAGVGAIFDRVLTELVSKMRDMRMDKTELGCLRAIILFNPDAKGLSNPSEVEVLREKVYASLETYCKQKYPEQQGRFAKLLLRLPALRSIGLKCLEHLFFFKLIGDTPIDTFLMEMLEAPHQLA
T1 sequence (P48443 whole entry): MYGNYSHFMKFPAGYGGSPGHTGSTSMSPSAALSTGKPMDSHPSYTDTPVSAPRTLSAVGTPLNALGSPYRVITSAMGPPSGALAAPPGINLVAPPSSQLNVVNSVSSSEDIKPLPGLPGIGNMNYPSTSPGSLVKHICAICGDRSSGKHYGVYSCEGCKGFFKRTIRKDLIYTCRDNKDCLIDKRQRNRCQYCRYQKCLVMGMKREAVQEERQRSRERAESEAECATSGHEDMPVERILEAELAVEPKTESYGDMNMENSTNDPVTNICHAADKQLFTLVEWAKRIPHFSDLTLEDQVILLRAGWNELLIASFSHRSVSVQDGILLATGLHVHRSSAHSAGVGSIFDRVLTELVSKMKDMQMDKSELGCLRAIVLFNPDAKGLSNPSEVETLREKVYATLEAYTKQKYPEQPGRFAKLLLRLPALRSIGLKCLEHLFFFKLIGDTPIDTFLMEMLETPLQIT
T1 sequence (P19793 whole entry): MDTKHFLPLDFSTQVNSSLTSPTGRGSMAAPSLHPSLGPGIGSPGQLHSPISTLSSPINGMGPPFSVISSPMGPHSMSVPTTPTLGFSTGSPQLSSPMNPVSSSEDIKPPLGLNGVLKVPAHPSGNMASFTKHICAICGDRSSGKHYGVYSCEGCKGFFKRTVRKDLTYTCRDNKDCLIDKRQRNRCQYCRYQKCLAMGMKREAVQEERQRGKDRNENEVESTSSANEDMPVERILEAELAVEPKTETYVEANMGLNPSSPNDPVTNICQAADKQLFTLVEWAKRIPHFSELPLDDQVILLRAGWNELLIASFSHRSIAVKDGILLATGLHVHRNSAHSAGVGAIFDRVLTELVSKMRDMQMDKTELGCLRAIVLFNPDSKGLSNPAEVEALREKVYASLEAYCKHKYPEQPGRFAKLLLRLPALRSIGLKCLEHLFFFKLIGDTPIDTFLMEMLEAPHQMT
Put plainly: Inhibition of GAL4-fused human RXR transcriptional activity expressed in CHOK1 cells after 2 days by luciferase reporter gene assay. It counts as cell-based.

Another data set has as its target Cytochrome P450 2C19 (Homo sapiens, UniProt P33261). Nature of the data set: Time-dependent inhibition of human CYP2C19. It counts as ADME.
A short description of data set [1]: Stability in human liver microsomes assessed as compound remaining after 60 mins. It counts as ADME, Microsome. Conditions: read-out: Stability. Put shortly: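 Human liver microsomes incubated with compound for 60 minutes; value reported as % of compound remaining.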
For orientation: Liver microsomes are a subcellular fraction often used to study metabolism.

Data set [2] is described as follows: Terminal half life in CD(SD) rat at 1 mg/kg, iv. The following applies: in vivo, read-out: beta t1/2 (converted). The class given is ADME, organism-based.
For data set [3], the target named is T2, Peroxisome proliferator-activated receptor gamma (Homo sapiens, UniProt P37231).
T2 sequence (P37231 whole entry): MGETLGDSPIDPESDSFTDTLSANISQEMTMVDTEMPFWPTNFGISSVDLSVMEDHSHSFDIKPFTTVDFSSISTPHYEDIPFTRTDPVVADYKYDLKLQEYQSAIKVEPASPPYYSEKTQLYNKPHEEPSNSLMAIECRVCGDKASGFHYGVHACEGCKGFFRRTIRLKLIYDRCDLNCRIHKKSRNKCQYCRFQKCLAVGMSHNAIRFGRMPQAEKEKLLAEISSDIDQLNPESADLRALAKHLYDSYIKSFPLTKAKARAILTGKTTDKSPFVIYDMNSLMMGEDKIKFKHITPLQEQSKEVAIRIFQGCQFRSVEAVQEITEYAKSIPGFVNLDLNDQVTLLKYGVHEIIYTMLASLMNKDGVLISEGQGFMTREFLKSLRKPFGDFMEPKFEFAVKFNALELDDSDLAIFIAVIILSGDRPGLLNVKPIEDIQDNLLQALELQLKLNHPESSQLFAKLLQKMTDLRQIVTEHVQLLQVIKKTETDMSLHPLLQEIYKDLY
Nature of the data set: Inhibition of GAL4-fused human PPARgamma transcriptional activity expressed in CHOK1 cells after 2 days by luciferase reporter gene assay. It counts as cell-based. For orientation: Reporter assays use an easily measured gene product as a stand-in for the process of interest.

Another data set concerns Mus musculus. Nature of the data set: Anti-inflammatory activity in orally dosed C57BL/6 mouse model of MOG (35 to 55 residues)/pertussis toxin/anti-CD3 antibody-induced experimental allergic encephalomyelitis assessed as inhibition of IL17 production measured 8 hrs after post dose by ELISA. It counts as functional. In short, it runs like this:
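Female C57BL/6 mice immunized subcutaneously at two back sites (75 μg MOG35–55 per site; peptide at 3 mg/mL in D-PBS emulsified 1:1 with complete Freund's adjuvant), plus intraperitoneal pertussis toxin 0.2 μg on days 1 and 3. Day 5: anti-CD3 1 μg i.v. Oral dosing 3 h or 8 h before anti-CD3, 5 mice/group. Blood taken 2 h post-anti-CD3; plasma IL-17A measured by ELISA.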

Where only a bound is given, the exact number is not on record here.

As a reminder, the EC50 is the concentration giving half of the maximal effect. A lower EC50 goes with an effect from little substance. The IC50 is the concentration that gives 50% inhibition. Low values mean greater potency, high ones weaker potency. By ED50 is commonly meant the midpoint of the dose-response relation.

Chain of Cytochrome P450 2C19 (P33261 whole entry): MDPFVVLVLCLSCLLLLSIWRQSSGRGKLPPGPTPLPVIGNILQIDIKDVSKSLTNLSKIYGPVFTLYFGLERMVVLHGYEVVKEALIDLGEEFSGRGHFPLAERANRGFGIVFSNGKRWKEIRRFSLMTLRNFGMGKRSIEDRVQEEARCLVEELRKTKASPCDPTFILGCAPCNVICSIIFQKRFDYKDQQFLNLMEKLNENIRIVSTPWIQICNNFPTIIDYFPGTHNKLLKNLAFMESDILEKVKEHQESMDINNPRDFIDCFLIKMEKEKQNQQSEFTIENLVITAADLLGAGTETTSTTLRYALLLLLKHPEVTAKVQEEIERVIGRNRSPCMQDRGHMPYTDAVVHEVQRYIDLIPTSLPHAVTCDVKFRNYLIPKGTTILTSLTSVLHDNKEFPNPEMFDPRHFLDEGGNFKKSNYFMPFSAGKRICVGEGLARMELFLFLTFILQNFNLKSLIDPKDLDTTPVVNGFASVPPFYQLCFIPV

Turning to `CC(C)(C)Cc1cc(-c2onc([C@@H](CCC(=O)[O-])CC(=O)Nc3ccc(Cl)cc3Cl)c2C2CC2)no1.[Na+]`, the EC50 (at Retinoid X receptor; in data set [3]) was over 20 µM each time. The compound further came in with an IC50 against Cytochrome P450 2C19 of over 50 µM. Moreover, in data set [1], the remaining at 1 h came to 96%. In addition, in data set [2], the half-life is 4.2 h. The Activity entry in the data set on Mus musculus is “Dose-dependent effect”. Besides, the ED50 with Mus musculus (C57BL/6, po) is 3 mg/kg.

(Values after ChEMBL document CHEMBL4480411, “Discovery of Second Generation RORγ Inhibitors Composed of an Azole Scaffold” (J Med Chem, 2019).)
